These results are taken from publication PMC3501270 (Bioorganic & medicinal chemistry, 2012).

The target in one data set is wild-type Smo (Homo sapiens, UniProt Q99835). Type of data set: binding. As to conditions: 25 nM [3H]-cyclopamine; competitor 0 – 10 µM.
Data set [1] is described as follows: Storage stability in solution. The data set is classed as physicochemical. Conditions: room temperature, DMSO or methanolic solution, 1 week.
The target in data set [2] is vasopressin2 receptor (V2R) (Homo sapiens, UniProt P30518). The data set is described as follows: V2R/βarr2-GFP aggregation control assay. The data set is classed as cell-based. As to conditions: arginine vasopressin stimulated cells; Supplementary Figure 3.
The target of data set [3] is Smo-D473H mutant receptor (Homo sapiens, UniProt Q99835, D473H). Type of data set: binding. As to conditions: for displacement of [3H]-cyclopamine from Smo-D473H: U2OS cells overexpressing Smo-D473H, competitor up to 10 µM.
Data set [4] relates to Smo-633 receptor and βarr2-GFP. Description: Smo/βarr2-GFP translocation primary high-throughput confocal imaging assay. The data set is classed as cell-based. As to conditions: U2OS cells stably expressing Smo-633 and βarr2-GFP; 5 µM, 6 hours.
The subject of the next data set is Hh-dependent hair growth. The data set is described as follows: Hh-dependent hair regrowth after depilation. Type of data set: in vivo, mouse. Conditions: C57BL female mice, topical 30 µl of 0.5 mM daily for 2 weeks. A digest of the protocol: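 Eight-week-old female C57BL/6 mice in telogen phase had the dorsum shaved. The lower half of the shaved area was depilated with Nair for 2 min and rinsed with water. Test compound in 95% acetone/5% DMSO, or vehicle alone, was applied topically to the depilated skin. Brief 3% isoflurane anaesthesia was used for all procedures. Five mice per group; hair regrowth assessed at 2 weeks.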

In data set [5] the test system is Shh-induced Gli reporter activity. Conditions: 1 µM concentration; cited from earlier work.

Chain of Smo-D473H mutant receptor (Q99835 28-787 D473H): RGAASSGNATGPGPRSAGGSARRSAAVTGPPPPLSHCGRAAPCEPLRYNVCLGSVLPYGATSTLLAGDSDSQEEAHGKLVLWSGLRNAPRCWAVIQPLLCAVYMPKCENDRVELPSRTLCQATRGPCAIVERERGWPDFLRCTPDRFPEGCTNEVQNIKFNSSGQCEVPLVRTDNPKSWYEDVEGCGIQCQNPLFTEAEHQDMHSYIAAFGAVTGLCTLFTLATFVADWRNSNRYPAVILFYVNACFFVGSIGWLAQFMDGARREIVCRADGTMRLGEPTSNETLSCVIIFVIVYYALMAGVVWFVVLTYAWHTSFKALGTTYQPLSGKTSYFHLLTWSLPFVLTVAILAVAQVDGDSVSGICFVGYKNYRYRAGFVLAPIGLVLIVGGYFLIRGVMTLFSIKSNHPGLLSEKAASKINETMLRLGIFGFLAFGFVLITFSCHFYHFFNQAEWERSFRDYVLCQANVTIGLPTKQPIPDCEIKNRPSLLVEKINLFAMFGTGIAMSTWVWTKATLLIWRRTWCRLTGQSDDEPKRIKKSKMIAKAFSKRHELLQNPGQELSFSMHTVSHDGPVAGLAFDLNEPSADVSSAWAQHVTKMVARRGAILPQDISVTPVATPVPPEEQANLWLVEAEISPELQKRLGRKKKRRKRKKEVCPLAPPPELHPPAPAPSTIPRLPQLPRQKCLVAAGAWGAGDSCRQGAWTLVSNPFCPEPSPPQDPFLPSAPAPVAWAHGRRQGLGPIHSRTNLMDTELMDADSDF
Chain of wild-type Smo (Q99835 28-787): as the sequence (Q99835 28-787 D473H) above, with H446D counted along it
Chain of vasopressin2 receptor (V2R) (P30518 whole entry, species assumed): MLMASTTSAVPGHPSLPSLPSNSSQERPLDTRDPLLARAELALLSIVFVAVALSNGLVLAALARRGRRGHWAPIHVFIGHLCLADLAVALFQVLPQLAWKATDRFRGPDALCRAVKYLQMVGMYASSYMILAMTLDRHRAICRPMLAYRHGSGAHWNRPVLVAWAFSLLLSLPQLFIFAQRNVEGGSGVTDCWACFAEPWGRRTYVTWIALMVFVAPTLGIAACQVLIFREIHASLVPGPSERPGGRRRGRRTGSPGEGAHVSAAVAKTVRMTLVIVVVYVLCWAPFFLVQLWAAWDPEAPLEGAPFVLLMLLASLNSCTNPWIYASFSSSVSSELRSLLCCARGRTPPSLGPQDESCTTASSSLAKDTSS

With `O=C(NC1CCN(Cc2ccc(N3CCC(NC(=O)c4cccc(-c5cccnc5)c4)CC3)nc2)CC1)c1cccc(-c2cccnc2)c1` [Compound A8], the “displacement of [3H]-cyclopamine from wild-type Smo” value (shortened to “displacement … from wild-type Smo”) at wild-type Smo is recorded as “completely displaced”. The “activity after storage in solution” value in data set [1] is on record as “retained activity”. Moreover, the “aggregation of V2R and βarr2-GFP” value in data set [2] is “not inhibited”. The “displacement of [3H]-cyclopamine from Smo-D473H” value (“displacement … from Smo-D473H” below) in data set [3] is recorded as “completely displace”. The “right shift in affinity, SmoD473H versus wild-type Smo” value in data set [3] (ratio of Ki mutant / wild-type) is recorded as “approximately 13 fold”. For the same molecule, the “inhibition of intracellular βarr2-GFP aggregation” value in data set [4] is “confirmed”. Besides, the Hh-induced hair growth entry in the data set on Hh-dependent hair growth is on record as “largely inhibited”.
In the case of `CS(=O)(=O)c1ccc(C(=O)Nc2ccc(Cl)c(-c3ccccn3)c2)c(Cl)c1` [GDC-0449, Vismodegib], the “displacement … from wild-type Smo” value at wild-type Smo is given as “completely displaced”. Moreover, the “displacement … from Smo-D473H” value in data set [3] is “only partially displaced”.
For the molecule `Cc1c(C(=O)Nc2ccc(N3C[C@@H](C)O[C@@H](C)C3)nc2)cccc1-c1ccc(OC(F)(F)F)cc1` [LDE-225, Erismodegib], the “displacement … from wild-type Smo” value on wild-type Smo is “completely displaced”. The “binding affinity to the mutant receptor (Ki not determinable)” value in data set [3] (Smo-D473H, up to 10 uM) is recorded as “too weak”. Further, the “displacement … from Smo-D473H” value in data set [3] is on record as “largely ineffective”.
With `CC1=C2C[C@H]3[C@@H](CC=C4C[C@@H](O)CC[C@@]43C)[C@@H]2CC[C@]12O[C@@H]1C[C@H](C)CN[C@H]1[C@H]2C` [cyclopamine], the “displacement … from wild-type Smo” value at wild-type Smo is on record as “completely displaced”. Besides, the “inhibition of Gli-reporter activity at 1 µM” value in data set [5] is “strong inhibition”. For the same molecule, in data set [3], the “displacement … from Smo-D473H” value is “completely displace”. For the same molecule, the “inhibition of intracellular βarr2-GFP aggregation” value in data set [4] was “inhibits the aggregation of βarr2-GFP”.
